≈ marks a conversion by molar mass, not a printed value.
Assays:
[1] = Metabolic stability in rat liver microsomes at 1 umol/L after 20 mins by HPLC assessed per mg of protein; format: ADME, Microsome; conditions: read-out: Stability
In short: (§1)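 Hepatic microsomes (0.2 mg/mL protein) were incubated at 37 °C for 0 and 20 min with an NADPH-generating system added at 10% of reaction volume. The system held 50 mmol/L MgCl₂, 50 mmol/L glucose-6-phosphate, 5 mmol/L β-NADP⁺ and 15 unit/mL G6PDH. Reactions were stopped with an equal volume of acetonitrile, run in duplicate. Parent disappearance was measured by HPLC-UV and expressed as %/min/mg.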

Mus musculus [2] = assay: Antiobesity activity in C57BL/6 mouse assessed as reduction in subcutaneous white adipose tissue weight at 3 mg/kg, po BID for 4 weeks; format: functional; set-up: scale not given: the % may be the effect or the level left
In short: (§2)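 C57BL/6 mice fed a high-fat diet were dosed orally b.i.d. at 3 mg/kg as a 0.5% MC suspension for four weeks. Endpoints were body weight gain, total food intake, and mesenteric, perirenal and subcutaneous white adipose tissue weights.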

[3] = target: T1, Diacylglycerol O-acyltransferase 1 (Mus musculus, UniProt Q9Z2A7); assay: Inhibition of DGAT1 in mouse C2C12 cells assessed as suppression of [14C]triglyceride accumulation pretreated for 20 mins before [14C]oleic acid challenge measured after 20 mins by TLC analysis; format: cell-based
T1 sequence (Q9Z2A7 whole entry): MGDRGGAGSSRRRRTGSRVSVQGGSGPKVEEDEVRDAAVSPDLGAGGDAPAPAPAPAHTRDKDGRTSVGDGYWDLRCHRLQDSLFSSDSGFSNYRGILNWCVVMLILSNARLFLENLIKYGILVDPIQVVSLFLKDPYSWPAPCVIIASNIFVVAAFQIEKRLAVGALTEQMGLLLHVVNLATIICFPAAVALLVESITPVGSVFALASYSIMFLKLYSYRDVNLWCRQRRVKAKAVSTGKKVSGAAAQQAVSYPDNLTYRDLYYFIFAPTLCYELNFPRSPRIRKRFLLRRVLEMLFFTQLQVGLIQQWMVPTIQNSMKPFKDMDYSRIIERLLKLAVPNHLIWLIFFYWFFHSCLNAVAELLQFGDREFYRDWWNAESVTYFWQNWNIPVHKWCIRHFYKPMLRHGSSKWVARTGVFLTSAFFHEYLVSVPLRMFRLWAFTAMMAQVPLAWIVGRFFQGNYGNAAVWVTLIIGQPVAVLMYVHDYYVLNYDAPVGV
In short: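 C2C12 cell suspension (10⁶ cells/mL final) was preincubated with serial compound dilutions at 37 °C for 20 min. [¹⁴C]-oleic acid substrate was then added with 0.001% fatty-acid-free BSA, 0.2% ethanol and 0.1% DMSO final. After 20 min at 37 °C, reactions were stopped with chloroform/methanol (1:2). Chloroform-phase lipids were separated by TLC (hexane/ether/ethyl acetate/acetic acid 255:30:15:0.6).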

[4] = Metabolic stability in human liver microsomes at 1 umol/L after 20 mins by HPLC assessed per mg of protein; format: ADME, Microsome; conditions: read-out: Stability; in short: as §1
Mus musculus [5] = assay: Antiobesity activity in C57BL/6 mouse assessed as reduction in mesenteric white adipose tissue weight at 3 mg/kg, po BID for 4 weeks; format: functional; set-up: scale not given: the % may be the effect or the level left; in short: as §2
Mus musculus [6] = assay: Toxicity in C57BL/6 mouse assessed as effect on total food intake at 3 mg/kg, po BID for 4 weeks; format: organism-based; set-up: dose 3 mg/kg, route oral; conditions: in vivo, 672 h; in short: as §2
Mus musculus [7] = assay: Antiobesity activity in C57BL/6 mouse assessed as reduction in body weight gain at 3 mg/kg, po BID for 4 weeks; format: functional; set-up: scale not given: the % may be the effect or the level left; in short: as §2
[8] = Metabolic stability in mouse liver microsomes at 1 umol/L after 20 mins by HPLC assessed per mg of protein; format: ADME, Microsome; conditions: read-out: Stability; in short: as §1
Mus musculus [9] = assay: Antiobesity activity in C57BL/6 mouse assessed as reduction in perirenal white adipose tissue weight at 3 mg/kg, po BID for 4 weeks; format: functional; set-up: scale not given: the % may be the effect or the level left; in short: as §2
[10] = target: T2, Diacylglycerol O-acyltransferase 1 (Homo sapiens, UniProt O75907); assay: Inhibition of human DGAT1 expressed in baculovirus infected Sf9 cells using [14C]oleoyl-CoA after 15 mins by TLC analysis
T2 sequence (O75907 whole entry): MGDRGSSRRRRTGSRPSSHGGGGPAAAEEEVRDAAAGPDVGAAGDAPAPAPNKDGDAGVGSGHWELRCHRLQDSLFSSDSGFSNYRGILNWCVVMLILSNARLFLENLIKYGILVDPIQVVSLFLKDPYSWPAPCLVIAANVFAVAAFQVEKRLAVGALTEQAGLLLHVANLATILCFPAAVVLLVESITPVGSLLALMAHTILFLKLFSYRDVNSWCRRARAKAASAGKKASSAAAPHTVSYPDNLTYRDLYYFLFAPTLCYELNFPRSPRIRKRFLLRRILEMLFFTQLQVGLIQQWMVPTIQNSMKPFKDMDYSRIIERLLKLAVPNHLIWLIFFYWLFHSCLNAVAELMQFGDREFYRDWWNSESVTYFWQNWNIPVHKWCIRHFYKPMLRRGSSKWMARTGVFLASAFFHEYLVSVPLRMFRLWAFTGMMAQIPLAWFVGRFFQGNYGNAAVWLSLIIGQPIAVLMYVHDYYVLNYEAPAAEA

[11] = Solubility at pH 6.8; format: physicochemical; conditions: buffer

| SMILES | remaining at 20 min, 1 µM [1] | IC50 [3] | remaining at 20 min, 1 µM [4] | remaining at 20 min, 1 µM [8] | further results |
| --- | --- | --- | --- | --- | --- |
| CCOc1ccc(C(=O)NC[C@H](CO)NC(=O)c2cn(-c3ccccc3)nc2C(F)(F)F)cc1 |  |  |  |  | IC50 [10]: > 10 µM |
| CCOc1ccc(C(=O)NCCNC(=O)c2cn(-c3ccccn3)nc2C(F)(F)F)cc1 | 10% | 0.091 µM | 14% | 7% |  |
| CCOc1ccc(C(=O)N[C@H](CO)CNC(=O)c2cn(-c3ccccc3)nc2C(F)(F)F)cc1 |  |  |  |  | IC50 [10]: > 10 µM |
| CCOc1ccc(C(=O)NCCNC(=O)c2cn(Cc3ccccc3)nc2C(F)(F)F)cc1 | 18% |  | 5.5% | 7.5% |  |
| CCOc1cc(C)c(C(=O)CCC(=O)Nc2nc(-c3ccccc3)c(Cc3ccccc3)s2)cc1OCC | 11% |  | 13% | 16% | solubility [11]: 0.08 µg/mL (≈ 0.151 µM) |
| CCOc1ccc(C(=O)NCCNC(=O)c2cn(-c3cccnc3)nc2C(F)(F)F)cc1 |  | 3.4 µM |  |  |  |
| CCOc1ccc(C(=O)NCCNC(=O)c2nc(-c3ccccc3)c(Cc3ccccc3)s2)cc1 | 14% |  | 10% | 17% | solubility [11]: < 0.05 µg/mL |
| CCOc1cccc(C(=O)NCCNC(=O)c2cn(-c3ccccc3)nc2C(F)(F)F)c1 | 8.3% | 5.1 µM | 14% | 19% |  |
| CCOc1ccc(C(=O)NCCNC(=O)c2cn(-c3ccccc3)nc2C)cc1 | 5.8% | 0.26 µM | 5% | 2.5% |  |
| O=C(NCCNC(=O)c1cn(-c2ccccc2)nc1C(F)(F)F)c1ccc(Cl)nc1 | 1.1% | 0.37 µM | 2.2% | 0% |  |
| CCOc1ccc(C(=O)NCCNC(=O)c2cn(-c3ccccc3)nc2C(F)(F)F)cn1 | 3.4% | 0.087 µM | 5.1% | 2.5% |  |
| CCOc1ccc(C(=O)NC[C@@H](CO)NC(=O)c2cn(-c3ccccc3)nc2C(F)(F)F)cc1 |  |  |  |  | IC50 [10]: > 10 µM |
| CCOc1ccc(C(=O)N[C@@H](CO)CNC(=O)c2cn(-c3ccccc3)nc2C(F)(F)F)cc1 |  |  |  |  | IC50 [10]: > 10 µM |

More lines, main results first:

| remaining at 20 min, 1 µM [1] | IC50 [3] | remaining at 20 min, 1 µM [4] | remaining at 20 min, 1 µM [8] | SMILES | further results |
| --- | --- | --- | --- | --- | --- |
| 0.4% | 0.044 µM | 2.1% | 0% | O=C(NCCNC(=O)c1cn(-c2ccccc2)nc1C(F)(F)F)c1ccc(OCC(F)(F)F)nc1 | Activity (Mus musculus [2]): -2.8%; Activity (Mus musculus [5]): -25%; Activity (Mus musculus [6]): Non-toxic; Activity (Mus musculus [7]): -75%; Activity (Mus musculus [9]): -12% |
| 18% | 0.61 µM | 5.7% | 0.5% | CCOc1ccc(C(=O)NCCNC(=O)c2cn(-c3ccccc3O)nc2C(F)(F)F)cc1 |  |
| 7.2% | 1.5 µM | 4.5% | 3.4% | CCOc1ccc(C(=O)NCCNC(=O)c2cn(-c3ccc(Cl)cc3)nc2C(F)(F)F)cc1 |  |
| 11% | 0.65 µM | 8.7% | 7.8% | CCOc1ccc(C(=O)NCCNC(=O)c2cn(C3CCCCC3)nc2C(F)(F)F)cc1 |  |
| 6.5% | 0.4 µM | 5.9% | 3.5% | O=C(NCCNC(=O)c1cn(-c2ccccc2)nc1C(F)(F)F)c1ccc(-n2cccn2)cc1 |  |
| 6.5% | 0.077 µM | 9% | 7% | CCOc1ccc(C(=O)NCCNC(=O)c2cn(-c3ccccc3)nc2C(F)(F)F)cc1 | solubility [11]: 1.1 µg/mL (≈ 2.46 µM) |
| 12% | 1.2 µM | 12% | 14% | CCOc1ccc(C(=O)NCCNC(=O)c2nn(-c3ccccc3)cc2C)cc1 |  |
| 7.1% | 0.6 µM | 7.4% | 6.5% | CCOc1ccc(C(=O)NCCNC(=O)c2cn(-c3cccc(OCC)c3)nc2C(F)(F)F)cc1 |  |
| 8.7% | 0.38 µM | 7.5% | 14% | CCOc1ccc(C(=O)NCCNC(=O)c2cn(-c3ccc(OCC)cc3)nc2C(F)(F)F)cc1 |  |
| 2.6% | 1.2 µM | 4.8% | 1.8% | O=C(NCCNC(=O)c1cn(-c2ccccc2)nc1C(F)(F)F)c1ccc(Cl)cn1 |  |
|  | > 10 µM |  |  | CCOc1ccc(C(=O)NCCNC(=O)c2cn(-c3ccncc3)nc2C(F)(F)F)cc1 |  |
